Experimental data: the EternaBench riboswitch data

Tested on: MS2 coat protein
Assay: apparent Kd, MS2 coat protein; higher = weaker binding; RNA-MaP array; FMN 200 µM where present
Summary of the method: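 Designs were transcribed by stalled E. coli RNA polymerase on Illumina sequencing-chip clusters. They were titrated with SNAP-549-labelled MS2 coat protein from 0.7 or 1.5 nM, doubling to 3 µM, in 100 mM Tris-HCl pH 7.5, 80 mM KCl, 4 mM MgCl2, BSA, DTT, yeast tRNA and Tween-20, without and then with constant ligand. The apparent Kd is the median of filtered per-cluster fits after normalisation of green signal to red-channel RNA signal and control-cluster median Fmax.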

[1] = designed as: OFF switch for flavin mononucleotide, no ligand
[2] = ligand present: flavin mononucleotide, designed as: OFF switch for flavin mononucleotide
[3] = designed as: ON switch for flavin mononucleotide, no ligand
[4] = ligand present: flavin mononucleotide, designed as: ON switch for flavin mononucleotide

Sequence: GUACUGUAGUGAGGAUAUACGAGCUCGAUAGAGCGGCGAUCCAUAUAUACAUGAGGAUCACCCAUGUAGAAGGCACUUCAGUAC
- apparent Kd [1]: 7.07 nM
- apparent Kd [2]: 96.5 nM

Sequence: CAGUACUGAGGAUAUACAUGAGGAUCACCCAUGUGCUUUAGCUAGGAUACUAGCACCAGUAGAAGGCAGUACUG
- apparent Kd [1]: 10.6 nM
- apparent Kd [2]: 23.8 nM

Sequence: ACAGUAUAUGUAGGAUAUCAUUGGCUAGGUAGGUGAGAAGGGCAUAGUACAUGAGGAUCACCCAUGUGUUGGUCCUCGCAGAAA
- apparent Kd [1]: 634 nM
- apparent Kd [2]: 380 nM

Sequence: UGUCCAUAGCAGAAGGACAUGAAUACAUGAGAAAACAUGAGGAUCACCCAUGUAGGAUAUGCUAUGGACUAAGAGCGAAAGCUC
- apparent Kd [1]: 12.2 nM
- apparent Kd [2]: 91.9 nM

Sequence: AUACCACGAGGAUAUCGACUAUACCACAUGAGGAUCACCCAUGUUAUCCAUGUUUCGUUUCGAGAAGGCGUGGGUU
- apparent Kd [1]: 39.1 nM
- apparent Kd [2]: 33.9 nM

Sequence: UUGGACGUCGUAGGAUAUGUAGGAUAUUCGUACAUGAGGAUCACCCAUGUUGACAUGGAAGAAGGACAGAAGGACGAUGUCCAU
- apparent Kd [3]: 12.2 nM
- apparent Kd [4]: 4.55 nM

Sequence: CGGCCCUAUCGAGGAUAUAAGUCUAGGACAUGAGGAUCACCCAUGUAUGUCUUAGAAGGCGAUAGGGCCAGCCUGUUACAGGCA
- apparent Kd [3]: 29.7 nM
- apparent Kd [4]: 6.23 nM

Sequence: GCAUACAUUCGAGGAUAUCGGUGAACAAAUUAACGAGAAGGCGAUAUAAUUUUUAAUCUUAUAAACAUGAGGAUCACCCAUGUA
- apparent Kd [3]: 21.8 nM
- apparent Kd [4]: 19.5 nM

Sequence: GGUGCCAUGUAGAAGGCAGAUCUGAUUCAGAUCUGAGGAUAUACAUGAGGAUCACCCAUGUAAAGCCACCGCACGAGAGUGCAA
- apparent Kd [1]: 70.2 nM
- apparent Kd [2]: 190 nM

Sequence: GCAUCACAUGAGGAUCACCCAUGUCUUCGGAGUCGAGGAUAUGGUCACUGUAAACAGUGGCCAGAAGGCGAGAUGC
- apparent Kd [3]: 48.1 nM
- apparent Kd [4]: 31.6 nM

Sequence: CGUCGAUACCAGAAGGACAUGAGGAUCACCCAUGUAGGAUAUGGGUGACCGGGAUGGUGGACACGGUGCCCGGGCACAUGCGAC
- apparent Kd [3]: 81.8 nM
- apparent Kd [4]: 14.9 nM

Sequence: UUCAUGUGAGGAUAUGUGAUCUGCUUUCUGUUUAGAUGAUCACAGAAGGCACAUGAGGAUCACCCAUGUAGAUC
- apparent Kd [2]: 22.6 nM

Sequence: UCGGCGCGAGGAUAUACGUUUGCGCUUUUUCGUUUUUGCGUACAUGAGGAUCACCCAUGUAGAAGGCGCGCCGC
- apparent Kd [1]: 15.6 nM
- apparent Kd [2]: 23 nM

Sequence: UGUUGUAUUACAGGAUAUCUAUUAAUUUUAUUUAGAGAAGGGUAUUCACAUGAGGAUCACCCAUGUAUAUACGAGGAAGUUGUG
- apparent Kd [3]: 53.7 nM
- apparent Kd [4]: 57.1 nM

Sequence: CUCGUGUUAGGAUAUCGUGGCUGGGCUGGGACGUCCGAUGGCGAGAAGGGACAUGAGGAUCACCCAUGUAAAAC
- apparent Kd [1]: 28.6 nM
- apparent Kd [2]: 27.6 nM

Sequence: AAGAAACAUGAGGAUCACCCAUGUAAAUAAAACACAGGAUAUCGAAUAUGGGAGAUUUAACGAGAAGGGUGAAGAA
- apparent Kd [3]: 100 nM
- apparent Kd [4]: 56.6 nM

Sequence: AUUAUUUUCGAAGGAUAUGGAUACAUGAGGAUCACCCAUGUAUAAAAUGAGAUCUAUUAUAUGAUCCAGAAGGUCGUUGUUUAU
- apparent Kd [1]: 35.6 nM
- apparent Kd [2]: 68.8 nM

Sequence: GUGCGUGGCUAGGAUAUUGUGGAGUUUAGUCAGCGAGAAGGCGCCACAUGAGGAUCACCCAUGUGGUGUUGCUC
- apparent Kd [1]: 13.1 nM
- apparent Kd [2]: 14.7 nM

Sequence: CUAGCGAGUGAGAAGGCCAGCUUUUAUACAUGAGGAUCACCCAUGUAGCCCUAAAGGGUAUGCAUGGAGGAUAUCACGAGCCUG
- apparent Kd [3]: 11.7 nM
- apparent Kd [4]: 7.03 nM

Sequence: UCCGCUCGAGGAUAUACAUGAGGAUCACCCAUGUUUCCCUGUUGUUUGGCCUUAGGAUGUAGAAGGCGACGUUA
- apparent Kd [1]: 17.7 nM
- apparent Kd [2]: 17.8 nM

Sequence: UCCCUAGAAGUAAGGAUAUGUCGAUGGCCAAUUCGAUAGAAGGUACAUGAGGAUCACCCAUGUGACCUACUGGG
- apparent Kd [1]: 15.7 nM
- apparent Kd [2]: 23.7 nM

Sequence: UGUGGACAUGAGGAUCACCCAUGUGAGGAUAUGGUCUGGAUACACUUGAGCUCGGCAUCCAGAAGGCGCGUGGC
- apparent Kd [1]: 85.9 nM
- apparent Kd [2]: 71.4 nM

Sequence: CGGUACAUCGGAGGAUAUCAUGUAAAUACAUGAGGAUCACCCAUGUCGAUGGAGACAUCGGAGAUUGAGAAGGCCGAUGUACCG
- apparent Kd [3]: 186 nM
- apparent Kd [4]: 9.27 nM

Sequence: UGAGCCUCGUGAGGAUAUACAUGAGGAUCACCCAUGUAAAUGGAAGAACGGAGGAAACUCCGAAUGUAGAAGGCACGAGGCUCA
- apparent Kd [1]: 145 nM
- apparent Kd [2]: 773 nM

Sequence: GGUAAGAUGCAGAAGGUGUUAGCUAGAGCUACGACAUGAGGAUCACCCAUGUACUAGAAACAGUACAAGGAUAUGCAUCUUACA
- apparent Kd [3]: 17.1 nM
- apparent Kd [4]: 6.12 nM

Sequence: AAGAUGCGGAUAGGAUAUGGAGAGAAAGAAAGACCAGAAGGAUUGGUCAUAUAACAUGAGGAUCACCCAUGUAUAUGUUGUGAA
- apparent Kd [1]: 19.9 nM
- apparent Kd [2]: 16.6 nM

Sequence: GGGUACAUCGGAGGAUAUCAUGUAAAUACAUGAGGAUCACCCAUGUCGAUGGAGACAUCGGAGAUUGAGAAGGCCGAUGUCCCG
- apparent Kd [3]: 194 nM
- apparent Kd [4]: 7.99 nM

Sequence: GCACGAGACUAAGGAUAUGGAGUAUCUACAUUAAACAUGAGGAUCACCCAUGUAGGGAGUAUGAUUCAGAAGGUAGAGACGUGC
- apparent Kd [3]: 157 nM
- apparent Kd [4]: 37.3 nM

Sequence: ACCGUAUGAACAUGAGGAUCACCCAUGUAACCGAUAACGAAUGAGGAUAUCGAUAGCAAAGCUAUCGAGAAGGCAUGGGACGGU
- apparent Kd [3]: 224 nM
- apparent Kd [4]: 43.9 nM

Sequence: AAUAUGUGAGGAUAUAUCCACCGCGUAGGCGCGCGGUGACAAUAGAAGGUACAUGAGGAUCACCCAUGUAGGGA
- apparent Kd [1]: 51.5 nM
- apparent Kd [2]: 31.5 nM

Sequence: AUGCCGUGCAGAGCGCGACGGCGAACAUGAGGAUCACCCAUGUAGGAUAUACUACACAAAGUGUAGUAGAAGGACGUGCGGCAC
- apparent Kd [1]: 20.9 nM
- apparent Kd [2]: 30.8 nM

Sequence: AAAUAGUUAGGAUAUACAUGAGGAUCACCCAUGUGGACUGAUGGCGAUUGAUUUAGUGGUAGAAGGGACUCAAA
- apparent Kd [1]: 40.3 nM
- apparent Kd [2]: 58.4 nM

Sequence: GGUGCACGCACAGGAUAUCCGGCGGAGCUCGUCGGAGAAGGGUGACAUGAGGAUCACCCAUGUACGUGCAACCCAGUUUGAGAG
- apparent Kd [3]: 45.2 nM
- apparent Kd [4]: 30.7 nM

Sequence: AAUAGUGACCAGAAGGCGUCGCGUCGAUAGCGACGAGGAUAUGGUGAGUGAGGAGCAAACUCCACAUGAGGAUCACCCAUGUCC
- apparent Kd [3]: 594 nM
- apparent Kd [4]: 89.9 nM

Sequence: ACUUGCUUGCAGAAGGGUGACAUGAGGAUCACCCAUGUAGCGGGCCGGCGUAAAGUCAGCGCGCCACAGGAUAUGCAGGCCUCG
- apparent Kd [3]: 25.2 nM
- apparent Kd [4]: 58.5 nM

Sequence: CCGACCUUGGCAGGAUAUAGACUCGAAGUUGAUCCCGCCGGUGGAGACAUGAGGAUCACCCAUGUCUAGAAGGGCCAGUCGAAA
- apparent Kd [1]: 16.2 nM
- apparent Kd [2]: 72.9 nM

Sequence: AAAAUCUAUUGAGGAUAUUCAUACACUACAUACGGAGAAGGCAAACAAUCAUGAGGACAUGAGGAUCACCCAUGUUGUGACCAU
- apparent Kd [3]: 23.4 nM
- apparent Kd [4]: 20 nM

Sequence: AAGAAGUGAGGAUAUCGUGCUCGUCACUUGCGUGAUGAGUACGAGAAGGCACAUGAGGAUCACCCAUGUAAAGA
- apparent Kd [1]: 37.6 nM
- apparent Kd [2]: 46.1 nM

Sequence: AUAGGCCUAGGAUAUACAUGAGGAUCACCCAUGUUAAUAUUUCAAUCAUGAUAAACGUGUAGAAGGAGGAAUAA
- apparent Kd [1]: 25.9 nM
- apparent Kd [2]: 28.6 nM

Sequence: ACGUUAAUUCGAGGAUAUCGGUGAUAUAAUUUACGAGAAGGCGAUAAUUGUGAUAAACUUAUAGACAUGAGGAUCACCCAUGUA
- apparent Kd [3]: 42.6 nM
- apparent Kd [4]: 39.2 nM

Sequence: CUACAUGAGGAUCACCCAUGUGCGCACUGGAUCAGUGCGCGCAGAAGGGCCAUGGAGAAAGCCAGGCAGGAUAUGCAAAGGGCU
- apparent Kd [3]: 288 nM
- apparent Kd [4]: 226 nM

Sequence: AACUUCAGAGGAUAUACAUGAGUGAAAAAAGUCUGAUAACUACAUGAGGAUCACCCAUGUAGAAGGCUGUAGCA
- apparent Kd [1]: 29.1 nM
- apparent Kd [2]: 35.4 nM

Sequence: AUCAGCUCGUCAGGAUAUACGUCACUGCGUCUGCAGUGUGGUAAGAUCACAUGAGGAUCACCCAUGUAGAAGGGACGAGCUGAU
- apparent Kd [1]: 14.1 nM
- apparent Kd [2]: 254 nM

Sequence: CAGGGUAGAGGAUAUACGUAGGUACAGAUCUGUGUGUUCCUACAUGAGGAUCACCCAUGUAGAAGGCUAGCCUG
- apparent Kd [1]: 89.7 nM
- apparent Kd [2]: 324 nM

Sequence: AAAAUGUGAGGAUAUUAGUUGUACGUCAAUAGACGUAUAAGUGAGAAGGCACAUGAGGAUCACCCAUGUUCCUG
- apparent Kd [1]: 20.6 nM
- apparent Kd [2]: 112 nM

Sequence: UUCAUUAACAUGAGGAUCACCCAUGUUGGCCAGUCUCACACCAGAAGGCACGUUGAGCACAUCAGUGAGGAUAUGGGUGACAUA
- apparent Kd [3]: 331 nM
- apparent Kd [4]: 91 nM

Sequence: UUUUUACGAGGAUAUCGUUUUUUUCACAUGAGGAUCACCCAUGUUGUUUAUGUUGCGUUGCGAGAAGGCGUUUGUU
- apparent Kd [1]: 27.4 nM
- apparent Kd [2]: 22.8 nM

Sequence: UGUUGUAUUACAGGAUAUCUAGUGUUUUUAUUUAGAGAAGGGUAUUCACAUGAGGAUCACCCAUGUAUAUACGAGGAAGUUGUG
- apparent Kd [3]: 55.9 nM
- apparent Kd [4]: 61.2 nM

Sequence: GCCAUCGCAUGAGGAUAUGCUCCCGUUUCGGGAGCAGAAGGCAUGUCAUAAGACAUGAGGAUCACCCAUGUAGAUAAGGUGGCA
- apparent Kd [3]: 337 nM
- apparent Kd [4]: 12.7 nM

Sequence: AGUAAGAUGCAGAAGGUGUCAGCGAGAGCUGCGACAUGAGGAUCACCCAUGUACUAGUGAGAGUACAAGGAUAUGCAUCUUACA
- apparent Kd [3]: 313 nM
- apparent Kd [4]: 45.7 nM

Sequence: AAGAAAUGGGAGUGAUCUGGUUCCGAGGAUAUAGGCAUCGGUACAUGAGGAUCACCCAUGUCCGACUAGAAGGCGGACGGGUCC
- apparent Kd [3]: 34.1 nM
- apparent Kd [4]: 8.76 nM

Sequence: UGCGUAUACGGAGGAUAUGUACAGGUCGCCGUACAUGAGGAUCACCCAUGUGCAGAAGGCCGUAGCGCUAAACUGGAUUGCAAU
- apparent Kd [1]: 11.4 nM
- apparent Kd [2]: 57.3 nM

Sequence: GCCGAACAUGAGGAUCACCCAUGUCCGGGUAGUCAAGGAUAUGGGUAGGCAAUGCCGUGGCCAGAAGGUGGCUAUC
- apparent Kd [3]: 97.6 nM
- apparent Kd [4]: 30.9 nM

Sequence: ACAAAACAUGUAGGAUAUCGAUUGCGUCGCGAUCGAGAAGGACAAGAGGGUCACCCUUGUACAUGAGGAUCACCCAUGUCAUGU
- apparent Kd [1]: 202 nM
- apparent Kd [2]: 149 nM

Sequence: CGUAACUACAUAGGAUAUUGAUACAUGAGGAUCACCCAUGUUUUUGGGAUUAGUUUAAUAUUAAGCAAGAAGGAUGAAGUUACG
- apparent Kd [3]: 45.4 nM
- apparent Kd [4]: 31.1 nM
